One data set has as its target KRAS^G12D (Homo sapiens, UniProt P01116, G12D). The experiment in a line: SOS-catalyzed guanine nucleotide exchange. It is filed as biochemical.
The nature of data set [1]: Cell homogenate stability assay. The class given is in vitro ADME. Particulars: human; for half-life at 1 µM: HeLa cell homogenate. A digest of the protocol:
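HeLa cells suspended at 1 × 10^6 cells/mL, probe-sonicated on ice until homogeneous, then frozen at −20 °C until use. Peptides incubated with the homogenate (1 × 10^6 cells/mL equivalent). Loss of parent peptide over increasing time quantified by LC-MS/MS.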

Another data set has as its system pERK, AsPC-1 cells. The data set is described as follows: AlphaScreen pERK assay in AsPC-1 cells. It is filed as cell-based. To be noted: for IC50: pERK. The gist of the method:
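AsPC-1 cells grown in RPMI 1640 (GlutaMAX, HEPES) with 10% FBS and penicillin/streptomycin. Seeded at 15 000 cells/well and held overnight at 37 °C, 5% CO2, then switched to serum-free medium. Compound dose-response series added acoustically, then incubated 2 and 18 h. Cells washed with DPBS and lysed with protease inhibitors. pERK (615 nm) and total ERK (535 nm) read by AlphaScreen SureFire multiplex. pERK/total ERK ratio fitted to 4-parameter logistic.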
In general terms: Bead proximity is the source of the signal in Alpha formats.

For the next data set, the system named is HeLa cells. The experiment in a line: NanoClick cell permeability assay. The class given is in vitro ADME, Human.
The next data set has as its system pERK, A375 cells. The experiment in a line: AlphaScreen pERK counter screen in A375 cells. The class given is cell-based.
For another data set, the system named is AsPC-1 cells. The data set is described as follows: LDH release. Particulars: 18 h LDH release assay. The class given is cell-based. A digest of the protocol:
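AsPC-1 cells seeded at 15 000/well overnight, then dosed with a compound titration in serum-free medium at 37 °C, 5% CO2. At 18 h post dose, part of the medium was transferred and mixed 1:1 with CytoTox-ONE reagent. Plates shaken 45 min at ambient temperature and fluorescence read (ex 560/em 590 nm). Dose-response curves fitted to 4-parameter logistic.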
(LDH in the medium is a marker of cell lysis.)

Setting [2] is: read-out: AlphaScreen (AsPC-1) 2 h IC50, AsPC-1, 2 h.
[3] abbreviates: read-out: AlphaScreen (AsPC-1) 18 h IC50, AsPC-1, 18 h.
The mark [4] stands for this setting: read-out: NanoClick (HeLa) 4 h EC50, 4 h.
[5] abbreviates: read-out: NanoClick (HeLa) 18 h EC50, 18 h.

Three molecules from publication PMC9289880 (Journal of Medicinal Chemistry, 2022) can be followed below.

Read-outs that look alike come from different tables or passages of the source. *1 amine or outer side, *2 acyl side, *3 side chain or, on linkers, in order; H or OH if unused. Where a SMILES comes first, the peptide text is derived from it. Bridges are numbered along the chain shown (N, C = ends). [ ]: non-standard residue; d: D form. Pro(3R-Ph) = O=C(O)[C@H]1NCC[C@@H]1c1ccccc1; Bip = N[C@@H](Cc1ccc(-c2ccccc2)cc1)C(=O)O; αMeS = C[C@](N)(CO)C(=O)O; CH2 = C([*:1])[*:2] Bounds are passed on as bounds.

Sequence of KRAS^G12D (P01116 1-188 isoform P01116-2 G12D): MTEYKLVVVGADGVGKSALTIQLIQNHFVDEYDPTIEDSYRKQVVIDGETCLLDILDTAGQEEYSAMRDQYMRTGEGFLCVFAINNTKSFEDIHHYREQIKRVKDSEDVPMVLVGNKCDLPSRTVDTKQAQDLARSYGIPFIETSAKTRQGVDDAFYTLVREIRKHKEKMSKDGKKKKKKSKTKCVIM

As a reminder, the IC50 is the midpoint of a concentration-inhibition curve. The term half-life denotes how long it takes for the measured level to halve. A lower half-life goes with rapid decline. The EC50 is the midpoint of the concentration-response curve. As to `CC[C@H](C)[C@@H]1NC(=O)[C@H](Cc2ccc(-c3ccccc3)cc2)NC(=O)[C@H](CC(C)C)NC(=O)[C@@H]2[C@@H](c3ccccc3)CCN2C(=O)[C@H](NC(=O)[C@H](CCCNC(=N)N)NC(=O)[C@H](CCCNC(=N)N)NC(=O)[C@H](CCCCN=[N+]=[N-])NC(C)=O)CSCSC[C@@H](C(=O)N[C@@H](CCCNC(=N)N)C(=O)N[C@@H](CCCNC(=N)N)C(N)=O)NC(=O)[C@H](C(C)C)NC(=O)[C@@H]2CCCN2C(=O)[C@H](CC(=O)O)NC(=O)[C@H](Cc2ccc(O)cc2)NC(=O)[C@H](CO)NC1=O` [peptide 6, Ac-Lys(N3)-RR-cyclo(c(methylene)-Prot3Ph-L-Bip-ISYDPVC)-RR-NH2], the IC50 is < 1 nM against KRAS^G12D; 2700 nM with pERK, AsPC-1 cells (setting [2]); 19000 nM in the data set on pERK, AsPC-1 cells (setting [3]). Besides, the “SOS GNE potency / binding, in words” value at KRAS^G12D is recorded as “subnanomolar”. For the same molecule, in data set [1], the half-life at 1 µM was > 6.2 h. The “fold improved cellular activity at 2 h versus 18 h” value with pERK, AsPC-1 cells (AsPC-1 pERK) turned out to be 6 fold. Besides, in the data set with HeLa cells (4 h), the “NanoClick permeability at 4 h, in words” value is reported as “limited permeability”. For the same molecule, the “NanoClick permeability at 18 h, in words” value with HeLa cells (18 h) is “much-increased permeability”. Besides, the values for the EC50 in the data set with HeLa cells (setting [4]) and in the data set on HeLa cells (setting [5]) were 7320 nM and 199 nM, respectively.

Take `CC[C@H](C)[C@@H]1NC(=O)[C@H](Cc2ccc(-c3ccccc3)cc2)NC(=O)[C@H](CC(C)C)NC(=O)[C@@H]2[C@@H](c3ccccc3)CCN2C(=O)[C@H](NC(=O)[C@@H](CCCNC(=N)N)NC(=O)[C@@H](CCCNC(=N)N)NC(C)=O)CSCSC[C@@H](C(=O)N[C@H](CCCNC(=N)N)C(=O)N[C@H](CCCNC(=N)N)C(N)=O)NC(=O)[C@H](C(C)C)NC(=O)[C@@H]2CCCN2C(=O)[C@H](CC(=O)O)NC(=O)[C@H](Cc2ccc(O)cc2)NC(=O)[C@](C)(CO)NC1=O` [peptide 7, Ac-rr-cyclo(c(methylene)-Prot3Ph-L-Bip-I-aMeS-YDPVC)-rr-NH2] (Ac-[dR][dR][dC][Pro(3R-Ph)]L[Bip]I[αMeS]YDPVC[dR][dR]-NH2; linker 3-13 via CH2): the “SOS GNE potency / binding, in words” value on KRAS^G12D is listed as “subnanomolar”. In addition, the half-life in data set [1] (tissue homogenate) was > 6.2 h. The concentration for half-maximal inhibition (IC50) with pERK, AsPC-1 cells (setting [2]) is 3800 nM; with pERK, AsPC-1 cells (setting [3]) it was 3900 nM. Moreover, in the data set on pERK, A375 cells, the “activity in A375 counter screen, in words” value is “no LDH release or activity”. The “LDH release / membrane integrity, in words” value with AsPC-1 cells is recorded as “no LDH release”.

With `CC[C@H](C)[C@@H]1NC(=O)[C@H](Cc2ccc(-c3ccccc3)cc2)NC(=O)[C@H](CC(C)C)NC(=O)[C@@H]2[C@@H](c3ccccc3)CCN2C(=O)[C@H](NC(=O)[C@@H](CCCNC(=N)N)NC(=O)[C@@H](CCCNC(=N)N)NC(=O)[C@H](CCCCN=[N+]=[N-])NC(C)=O)CSCSC[C@@H](C(=O)N[C@H](CCCNC(=N)N)C(=O)N[C@H](CCCNC(=N)N)C(N)=O)NC(=O)[C@H](C(C)C)NC(=O)[C@@H]2CCCN2C(=O)[C@H](CC(=O)O)NC(=O)[C@H](Cc2ccc(O)cc2)NC(=O)[C@](C)(CO)NC1=O` [peptide 9, Ac-Lys(N3)-rr-cyclo(c(methylene)-Prot3Ph-L-Bip-I-aMeS-YDPVC)-rr-NH2], the IC50 against KRAS^G12D was < 1 nM; with pERK, AsPC-1 cells (setting [2]), 6200 nM; in the data set with pERK, AsPC-1 cells (setting [3]) it was 6800 nM. Besides, the half-life at 1 µM in data set [1] is > 6.2 h. Further, the EC50 in the data set with HeLa cells (setting [4]) was found to be 1490 nM; in the data set on HeLa cells (setting [5]) it was 148 nM; in the data set on HeLa cells (read-out: NanoClick permeability EC50 at 4 h, 4 h), 1500 nM; with HeLa cells (read-out: NanoClick permeability EC50 at 18 h, 18 h), 150 nM.
